Test results as given in ChEMBL document CHEMBL4680373, “Evaluation of 5-(Trifluoromethyl)-1,2,4-oxadiazole-Based Class IIa HDAC Inhibitors for Huntington's Disease” (ACS Med Chem Lett, 2021).

Legend:
[1] = molecular target: Muscarinic acetylcholine receptor M4 (Homo sapiens, UniProt P08173); test: Displacement of [3H]4-DAMP from human recombinant M4 receptor incubated for 1 hr by radiometric scintillation counting analysis
[2] = Toxicity in CBAxC57BL/6J mouse assessed as effect on seizure by tail at 10 to 100 mg/kg, po bid for 14.5 days; type: organism-based; details: in vivo, 348 h, dose 10-100 mg/kg, time 14.5 day
Procedure, shortened: (§1)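 R6/2 HD mice and wild-type littermates, male and female, were dosed orally b.i.d. at 10, 30 or 100 mg/kg or with vehicle for 14.5 days. Vehicle was 10% (w/v) hydroxypropyl-β-cyclodextrin in 50 mM citrate buffer. Body weight, body temperature, passive observations and active manipulation scores were recorded. Blood and brain were collected 2 h after the final dose.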

[3] = Toxicity in CBAxC57BL/6J mouse assessed as effect on locomotor activity at 10 to 100 mg/kg, po bid for 14.5 days; type: organism-based; details: in vivo, 348 h, dose 10-100 mg/kg, time 14.5 day; procedure, shortened: as §1
[4] = molecular target: Muscarinic acetylcholine receptor M1 (Homo sapiens, UniProt P11229); test: Displacement of [3H]pirenzapine from human recombinant M1 receptor incubated for 1 hr by radiometric scintillation counting analysis
[5] = Toxicity in CBAxC57BL/6J mouse assessed as effect on struggle by tail at 10 to 100 mg/kg, po bid for 14.5 days; type: organism-based; details: in vivo, 348 h, dose 10-100 mg/kg, time 14.5 day; procedure, shortened: as §1
[6] = Toxicity in CBAxC57BL/6J mouse assessed as effect on tail tremor at 10 to 100 mg/kg, po bid for 14.5 days; type: organism-based; details: in vivo, 348 h, dose 10-100 mg/kg, time 14.5 day; procedure, shortened: as §1
[7] = Tmax in C57BL/6J mouse brain at 11.5 mg/kg, po administered via gavage by LC-MS/MS analysis; type: ADME, organism-based
[8] = molecular target: Cav1.2 (voltage-dependent L-type calcium channel subunit alpha-1C) (Rattus norvegicus, UniProt P22002); test: Displacement of [3H]Diltiazem from Cav1.2 in rat brain at 10 uM incubated for 120 mins by radiometric scintillation counting analysis; type: tissue-based; details: probe [3H]Diltiazem
Procedure, shortened: (§2)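 Broad selectivity panel of binding, cellular, functional and enzymatic assays run by a contract lab. Each test was done at a single 10 μM concentration and reported as percent inhibition.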

Homo sapiens = organism: Homo sapiens; test: Inhibition of sodium channel (unknown origin) at 10 uM; procedure, shortened: as §2
[9] = Metabolic stability of the compound in C57BL/6 mouse plasma at 5 uM measured for 60 mins by LC-MS/MS analysis; type: ADME, cell-free; details: 1 h
Histone deacetylase 4 = Histone deacetylase 4 (Homo sapiens, UniProt P56524); test: Inhibition of Class 2A HDAC4 in human Jurkat E6.1 cells using Boc-Lys-(TFA)-AMC as substrate by fluorogenic assay; type: cell-based
Procedure, shortened: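 Whole-cell assay in Jurkat E6.1 cells with artificial fluorogenic substrates: Boc-Lys-(TFA)-AMC for class IIa/HDAC8 activity, which in this line is mostly HDAC4, and Boc-Lys-(Ac)-AMC for class I/IIb activity. IC50 given as the geometric mean of three experiments.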

[10] = Volume of distribution in C57BL/6J mouse at 3.3 mg/kg, iv by LC-MS/MS analysis; type: ADME, organism-based; details: in vivo
Procedure, shortened: (§3)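 Fed male C57Bl/6 mice dosed once intravenously at 3.3 mg/kg and by oral gavage at 11.5 mg/kg. Compound levels were quantified to derive PK parameters.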

Histone deacetylase 9 = Histone deacetylase 9 (Homo sapiens, UniProt Q9UKV0); test: Inhibition of HDAC9 (unknown origin) using Boc Lys(TFA) as substrate by fluorogenic assay
Procedure, shortened: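 Biochemical HDAC isoform assay with the artificial fluorogenic substrate Boc-Lys-(TFA)-AMC, which is specific to class IIa enzymes and HDAC8. IC50 taken as the geometric mean of three experiments.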

Cytochrome P450 3A4 [11] = molecular target: T1, Cytochrome P450 3A4 (Homo sapiens, UniProt P08684); test: Inhibition of CYP3A4 in human liver microsomes using testosterone as substrate incubated for 30 mins by LC-MS/MS analysis; type: ADME
[12] = molecular target: Class 1 histone deacetylase (Homo sapiens, UniProt Q13547+O15379+Q92769+Q9BY41); test: Inhibition of Class 1 HDAC in human HEK293 cells using H4K12 as substrate by fluorogenic assay; type: cell-based
[13] = molecular target: Muscarinic acetylcholine receptor M1 (Homo sapiens) (UniProt P11229); test: Displacement of [3H]pirenzapine from human recombinant M1 receptor at 10 uM incubated for 1 hr by radiometric scintillation counting analysis; procedure, shortened: as §2
[14] = Toxicity in CBAxC57BL/6J mouse assessed as effect on body weight at 10 to 100 mg/kg, po bid for 14.5 days; type: organism-based; details: in vivo, 348 h, dose 10-100 mg/kg, time 14.5 day; procedure, shortened: as §1
[15] = Plasma clearance in C57BL/6J mouse at 3.3 mg/kg, iv by LC-MS/MS analysis; type: ADME, organism-based; procedure, shortened: as §3
[16] = Toxicity in CBAxC57BL/6J mouse assessed as effect on irritability at 10 to 100 mg/kg, po bid for 14.5 days; type: organism-based; details: in vivo, 348 h, dose 10-100 mg/kg, time 14.5 day; procedure, shortened: as §1
Cytochrome P450 1A2 = Cytochrome P450 1A2 (Homo sapiens, UniProt P05177); test: Inhibition of CYP1A2 in human liver microsomes using phenacetin as substrate incubated for 30 mins by LC-MS/MS analysis; type: ADME
[17] = Time during which drug concentration exceeds the IC50 for inhibition of human Class 2A HDAC in C57BL/6J mouse brain at 10 mg/kg, po administered via gavage by LC-MS/MS analysis; type: organism-based; details: in vivo
Procedure, shortened: (§4)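 Single oral gavage doses of 10, 30 or 100 mg/kg were given to C57/BL6 mice. Brain and blood were sampled from 0.25 to 12 h and compound measured by LC-MS/MS. The time that total brain exposure stayed above the class IIa cellular IC50 was then estimated.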

Cytochrome P450 3A4 [18] = molecular target: T1, Cytochrome P450 3A4; test: Inhibition of CYP3A4 in human liver microsomes using midazolam as substrate incubated for 15 mins by LC-MS/MS analysis; type: ADME
[19] = Time during which drug concentration exceeds the IC50 for inhibition of human Class 2A HDAC in C57BL/6J mouse brain at 30 mg/kg, po administered via gavage by LC-MS/MS analysis; type: organism-based; details: in vivo; procedure, shortened: as §4
[20] = molecular target: Muscarinic acetylcholine receptor M2 (Homo sapiens) (UniProt P08172); test: Displacement of [3H]AF-DX384 from human recombinant M2 receptor at 10 uM incubated for 1 hr by radiometric scintillation counting analysis; procedure, shortened: as §2
[21] = Toxicity in CBAxC57BL/6J mouse assessed as effect on head tremor at 10 to 100 mg/kg, po bid for 14.5 days; type: organism-based; details: in vivo, 348 h, dose 10-100 mg/kg, time 14.5 day; procedure, shortened: as §1
[22] = Toxicity in CBAxC57BL/6J mouse assessed as effect on shallow respiration at 10 to 100 mg/kg, po bid for 14.5 days; type: organism-based; details: in vivo, 348 h, dose 10-100 mg/kg, time 14.5 day; procedure, shortened: as §1
Cytochrome P450 2C19 = Cytochrome P450 2C19 (Homo sapiens, UniProt P33261); test: Inhibition of CYP2C19 in human liver microsomes using (S)-(+)-mephenytoin as substrate incubated for 30 mins by LC-MS/MS analysis; type: ADME
[23] = Toxicity in CBAxC57BL/6J mouse assessed as effect on seizure at 10 to 100 mg/kg, po bid for 14.5 days; type: organism-based; details: in vivo, 348 h, dose 10-100 mg/kg, time 14.5 day; procedure, shortened: as §1
Histone deacetylase 2 = Histone deacetylase 2 (Homo sapiens, UniProt Q92769); test: Inhibition of HDAC2 (unknown origin) using Ac-Arg-Gly-Lys(Ac) as substrate by fluorogenic assay
Chain of Histone deacetylase 2 (Q92769 whole entry): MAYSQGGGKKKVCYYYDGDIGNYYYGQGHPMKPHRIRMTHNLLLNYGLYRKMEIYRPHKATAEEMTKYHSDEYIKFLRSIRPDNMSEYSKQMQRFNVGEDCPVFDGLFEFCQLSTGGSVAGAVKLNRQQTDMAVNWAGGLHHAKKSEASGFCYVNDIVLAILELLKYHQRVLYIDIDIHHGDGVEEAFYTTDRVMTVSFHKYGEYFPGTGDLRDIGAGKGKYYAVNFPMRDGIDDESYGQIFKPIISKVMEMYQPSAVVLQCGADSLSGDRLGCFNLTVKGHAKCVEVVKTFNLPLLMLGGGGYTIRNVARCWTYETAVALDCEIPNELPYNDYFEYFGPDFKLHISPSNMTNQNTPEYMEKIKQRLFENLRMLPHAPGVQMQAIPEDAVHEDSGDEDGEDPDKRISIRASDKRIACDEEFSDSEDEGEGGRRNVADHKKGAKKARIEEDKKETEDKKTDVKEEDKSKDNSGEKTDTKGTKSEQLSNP

T1 sequence (P08684 whole entry): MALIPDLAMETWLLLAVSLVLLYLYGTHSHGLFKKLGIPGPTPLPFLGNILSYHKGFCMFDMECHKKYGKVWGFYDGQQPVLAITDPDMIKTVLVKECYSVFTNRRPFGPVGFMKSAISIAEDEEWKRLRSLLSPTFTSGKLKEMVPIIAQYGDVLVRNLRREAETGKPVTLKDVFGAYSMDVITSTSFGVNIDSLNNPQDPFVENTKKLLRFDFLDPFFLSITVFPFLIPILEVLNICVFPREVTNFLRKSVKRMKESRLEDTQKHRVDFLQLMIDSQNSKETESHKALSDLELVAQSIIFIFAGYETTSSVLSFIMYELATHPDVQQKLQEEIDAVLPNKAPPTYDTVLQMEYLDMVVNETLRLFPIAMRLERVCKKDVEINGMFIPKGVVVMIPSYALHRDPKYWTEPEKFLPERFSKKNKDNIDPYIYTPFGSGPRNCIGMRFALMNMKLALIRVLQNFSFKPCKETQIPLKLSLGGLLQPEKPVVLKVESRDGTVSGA
Chain of Muscarinic acetylcholine receptor M4 (P08173 whole entry): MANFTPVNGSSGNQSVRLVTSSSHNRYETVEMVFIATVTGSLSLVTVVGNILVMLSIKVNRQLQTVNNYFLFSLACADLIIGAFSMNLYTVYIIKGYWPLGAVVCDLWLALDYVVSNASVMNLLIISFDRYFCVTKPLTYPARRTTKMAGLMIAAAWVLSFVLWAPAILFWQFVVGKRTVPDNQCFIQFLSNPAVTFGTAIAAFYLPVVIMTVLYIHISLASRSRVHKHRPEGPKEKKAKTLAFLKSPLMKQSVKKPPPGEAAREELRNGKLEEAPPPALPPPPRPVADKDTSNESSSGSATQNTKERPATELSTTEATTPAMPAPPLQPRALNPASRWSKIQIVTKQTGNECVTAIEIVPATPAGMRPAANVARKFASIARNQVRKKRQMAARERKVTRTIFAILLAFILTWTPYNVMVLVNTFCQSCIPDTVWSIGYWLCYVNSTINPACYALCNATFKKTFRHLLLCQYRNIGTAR
Chain of Cytochrome P450 2C19 (P33261 whole entry): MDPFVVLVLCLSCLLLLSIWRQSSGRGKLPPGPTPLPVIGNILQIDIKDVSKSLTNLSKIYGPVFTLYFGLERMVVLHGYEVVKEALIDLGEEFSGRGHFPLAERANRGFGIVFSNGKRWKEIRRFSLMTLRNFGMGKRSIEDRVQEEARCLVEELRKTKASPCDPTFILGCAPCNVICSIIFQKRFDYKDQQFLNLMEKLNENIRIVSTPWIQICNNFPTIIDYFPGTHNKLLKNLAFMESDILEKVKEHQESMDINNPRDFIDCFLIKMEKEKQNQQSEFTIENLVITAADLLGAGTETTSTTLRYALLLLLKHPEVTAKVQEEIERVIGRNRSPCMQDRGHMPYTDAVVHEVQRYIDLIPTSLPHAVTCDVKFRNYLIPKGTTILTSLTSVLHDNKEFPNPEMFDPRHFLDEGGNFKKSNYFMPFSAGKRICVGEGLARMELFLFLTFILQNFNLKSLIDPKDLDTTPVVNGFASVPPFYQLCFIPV
Chain of Muscarinic acetylcholine receptor M2 (Homo sapiens) (P08172 whole entry): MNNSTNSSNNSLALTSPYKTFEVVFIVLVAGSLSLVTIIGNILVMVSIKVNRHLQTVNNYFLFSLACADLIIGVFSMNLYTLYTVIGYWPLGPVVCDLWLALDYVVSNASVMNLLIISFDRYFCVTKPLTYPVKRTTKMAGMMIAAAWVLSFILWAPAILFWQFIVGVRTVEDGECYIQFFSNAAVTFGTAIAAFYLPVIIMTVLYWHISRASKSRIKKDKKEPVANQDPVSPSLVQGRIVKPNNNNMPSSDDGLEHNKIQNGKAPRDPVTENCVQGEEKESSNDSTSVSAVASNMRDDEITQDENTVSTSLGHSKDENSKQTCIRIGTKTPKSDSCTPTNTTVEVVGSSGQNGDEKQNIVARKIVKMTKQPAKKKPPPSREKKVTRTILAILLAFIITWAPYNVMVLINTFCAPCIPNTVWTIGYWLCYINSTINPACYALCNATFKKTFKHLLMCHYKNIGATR
Chain of Histone deacetylase 4 (P56524 whole entry): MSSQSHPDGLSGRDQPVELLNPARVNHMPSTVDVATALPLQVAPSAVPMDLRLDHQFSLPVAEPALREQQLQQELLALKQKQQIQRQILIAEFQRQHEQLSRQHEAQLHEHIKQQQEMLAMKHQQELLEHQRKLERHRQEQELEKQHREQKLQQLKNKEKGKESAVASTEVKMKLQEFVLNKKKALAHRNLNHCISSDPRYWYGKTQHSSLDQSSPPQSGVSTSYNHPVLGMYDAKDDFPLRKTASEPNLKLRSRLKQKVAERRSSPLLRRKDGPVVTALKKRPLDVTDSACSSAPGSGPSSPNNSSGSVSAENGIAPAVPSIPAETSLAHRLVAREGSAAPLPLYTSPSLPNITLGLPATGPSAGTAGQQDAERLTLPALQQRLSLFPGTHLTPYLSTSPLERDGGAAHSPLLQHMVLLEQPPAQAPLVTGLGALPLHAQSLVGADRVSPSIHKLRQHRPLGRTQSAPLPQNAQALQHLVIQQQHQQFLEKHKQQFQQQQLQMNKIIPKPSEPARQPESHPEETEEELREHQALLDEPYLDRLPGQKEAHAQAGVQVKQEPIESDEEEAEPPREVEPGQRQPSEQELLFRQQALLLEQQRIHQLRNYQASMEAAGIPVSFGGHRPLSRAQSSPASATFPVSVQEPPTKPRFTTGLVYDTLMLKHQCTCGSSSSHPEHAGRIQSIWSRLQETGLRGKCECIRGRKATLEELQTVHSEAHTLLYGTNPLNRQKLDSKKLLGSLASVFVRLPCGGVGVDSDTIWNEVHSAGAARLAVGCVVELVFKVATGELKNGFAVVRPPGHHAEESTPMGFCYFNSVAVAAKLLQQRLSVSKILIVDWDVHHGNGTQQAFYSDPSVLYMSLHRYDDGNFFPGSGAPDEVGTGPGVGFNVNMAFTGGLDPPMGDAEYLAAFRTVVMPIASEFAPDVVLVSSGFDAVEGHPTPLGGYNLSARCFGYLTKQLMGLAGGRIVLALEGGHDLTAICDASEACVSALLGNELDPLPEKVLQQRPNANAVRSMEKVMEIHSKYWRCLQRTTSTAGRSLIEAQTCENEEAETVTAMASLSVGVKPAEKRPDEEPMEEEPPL
Chain of Cytochrome P450 1A2 (P05177 whole entry): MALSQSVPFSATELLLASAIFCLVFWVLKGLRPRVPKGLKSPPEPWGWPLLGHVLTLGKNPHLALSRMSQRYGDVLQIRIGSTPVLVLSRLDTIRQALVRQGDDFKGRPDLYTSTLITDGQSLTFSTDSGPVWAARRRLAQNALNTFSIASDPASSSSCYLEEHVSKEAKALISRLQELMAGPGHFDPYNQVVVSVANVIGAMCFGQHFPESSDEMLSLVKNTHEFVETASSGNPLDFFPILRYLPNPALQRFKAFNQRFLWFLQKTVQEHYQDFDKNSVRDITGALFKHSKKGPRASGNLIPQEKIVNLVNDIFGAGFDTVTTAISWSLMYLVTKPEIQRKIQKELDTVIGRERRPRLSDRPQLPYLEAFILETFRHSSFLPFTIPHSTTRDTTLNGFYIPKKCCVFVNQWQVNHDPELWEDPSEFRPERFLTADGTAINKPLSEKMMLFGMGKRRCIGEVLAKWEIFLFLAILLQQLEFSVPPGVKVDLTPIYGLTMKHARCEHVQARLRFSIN
Chain of Muscarinic acetylcholine receptor M1 (P11229 whole entry): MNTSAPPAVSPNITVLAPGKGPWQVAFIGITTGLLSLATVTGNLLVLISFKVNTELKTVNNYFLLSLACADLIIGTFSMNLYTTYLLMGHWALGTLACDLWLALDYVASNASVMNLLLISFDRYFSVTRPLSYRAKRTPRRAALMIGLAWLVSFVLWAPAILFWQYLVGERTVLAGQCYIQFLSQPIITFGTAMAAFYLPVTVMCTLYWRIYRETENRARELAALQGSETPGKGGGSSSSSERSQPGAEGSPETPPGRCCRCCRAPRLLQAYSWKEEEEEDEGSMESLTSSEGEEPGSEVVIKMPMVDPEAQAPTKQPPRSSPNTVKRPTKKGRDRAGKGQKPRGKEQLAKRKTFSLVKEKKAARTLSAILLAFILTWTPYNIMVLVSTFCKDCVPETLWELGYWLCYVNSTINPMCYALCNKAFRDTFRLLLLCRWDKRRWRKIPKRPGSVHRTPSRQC
Chain of Muscarinic acetylcholine receptor M1 (Homo sapiens) (P11229 whole entry): as above

- Kd [1]: > 5 µM
- Kd [4]: > 5 µM
- Tmax [7]: 30 min
- inhibition (Homo sapiens): > 50%
- Stabilty [9]: Stable
- IC50 (Histone deacetylase 4): 0.04 µM
- Vd [10]: 3.8 L/kg
- IC50 (Histone deacetylase 9): 0.03 µM
- IC50 (Cytochrome P450 3A4 [11]): > 50 µM
- IC50 [12]: 9.9 µM
- inhibition [13]: > 80%
- clearance [15]: 70 mL/min/kg
- IC50 (Cytochrome P450 1A2): > 50 µM
- T>IC50 [17]: 4 h
- IC50 (Cytochrome P450 3A4 [18]): > 50 µM
- T>IC50 [19]: 8 h
- inhibition [20]: > 80%
- IC50 (Cytochrome P450 2C19): > 50 µM
- IC50 (Histone deacetylase 2): 27 µM
SMILES: C[C@H](CN1CCC[C@@H]1C)NC(=O)c1ccc(-c2noc(C(F)(F)F)n2)cc1
- Activity [2]: Non-Toxic
- Activity [3]: Non-Toxic
- Activity [5]: Non-Toxic
- Activity [6]: Non-Toxic
- inhibition at 2 h, 10 µM [8]: > 50%
- Activity [14]: Non-Toxic
- Activity [16]: Non-Toxic
- Activity [21]: Non-Toxic
- Activity [22]: Non-Toxic
- Activity [23]: Non-Toxic
